Converted amounts (≈) assume the structure as drawn. The source made the active and inactive calls. The calls are words filed in the database; no cut-off is given here.

Here are results for 8 molecules from ChEMBL document CHEMBL3351380, “Antioxidant and antimicrobial studies on fused-ring pyrazolones and isoxazolones” (Bioorg Med Chem, 2014).

In data set [1] the test system is Candida albicans. The experiment in a line: Antifungal activity against Candida albicans assessed as zone of inhibition at 100 ug/ml by agar well diffusion method. In kind it is functional. To be noted: for zone of inhibition at 100 µg/mL: read-out: IZ. The gist of the method:
(§1)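 For the agar well diffusion screen, samples at 100 µg/mL were made from a stock of 10 mg in 1 mL EtOH diluted 1:1 (v/v) with Mueller-Hinton medium. The zone of inhibition was scored as 5–10 mm poor, 10–15 moderate, 15–20 good and 20–25 very good. Gentamycin and nystatin were the reference drugs. Strains were confirmed at the University of Botswana microbiology laboratory.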

Data set [2] deals with Staphylococcus aureus. The experiment in a line: Antimicrobial activity against Staphylococcus aureus ATCC 25923 by agar well diffusion method. Type of data set: functional.
The test system of data set [3] is Escherichia coli. Nature of the data set: Antimicrobial activity against Escherichia coli ATCC 8739 by agar well diffusion method. In kind it is functional. (In agar diffusion tests the substance spreads into inoculated agar from a disc or well.)
Data set [4] concerns Pseudomonas aeruginosa. The experiment in a line: Antimicrobial activity against Pseudomonas aeruginosa NCIMB 8295 by agar well diffusion method. In kind it is functional.
The subject of data set [5] is Bacillus subtilis. Nature of the data set: Antimicrobial activity against Bacillus subtilis NCIB 3610 by agar well diffusion method. Type of data set: functional. To be noted: subsp. subtilis str. NCIB 3610.
For data set [6], the system named is Candida albicans. Nature of the data set: Antifungal activity against Candida albicans by agar well diffusion method. Type of data set: functional.
The nature of data set [7]: Antioxidant activity assessed as DPPH radical scavenging activity after 30 mins by spectrophotometry. In kind it is physicochemical. The gist of the method:
(§2)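 DPPH (0.51 mM in methanol) was mixed 1:1 by volume with the compound at several concentrations (100, 50, 25 … µg/mL range). Absorbance was read against a control, and % inhibition = (A0−As)/A0 ×100. Readings were taken at 30 min and 3 h, with ascorbic acid as the reference. Triplicate measurements.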

Data set [8] is described as follows: Antioxidant activity assessed as DPPH radical scavenging activity after 3 hrs by spectrophotometry. In kind it is physicochemical. In short, it runs like this: as §2
A short description of data set [9]: Metal chelating activity of the compound assessed as formation of iron complex after 20 mins by spectrophotometry. Type of data set: physicochemical. The gist of the method:
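Fe2+ chelation was measured by disruption of the o-phenanthroline–Fe2+ complex. O-phenanthroline (0.05% in methanol) and FeCl2 (0.1%) were mixed with the sample at various concentrations and held at room temperature for 20 min, then read at 510 nm. EDTA was the standard chelator. % chelation = (Acontrol−Asample)/Acontrol ×100, and IC50 came from plots of % chelation versus concentration. Triplicates.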

Data set [10] relates to Staphylococcus aureus. The experiment in a line: Antimicrobial activity against Staphylococcus aureus ATCC 25923 assessed as zone of inhibition at 100 ug/ml by agar well diffusion method. Type of data set: functional. To be noted: for zone of inhibition at 100 µg/mL: read-out: IZ. In short, it runs like this:
as §1

Data set [11] concerns Escherichia coli. Nature of the data set: Antimicrobial activity against Escherichia coli ATCC 8739 assessed as zone of inhibition at 100 ug/ml by agar well diffusion method. Type of data set: functional. In short, it runs like this:
as §1

The subject of data set [12] is Pseudomonas aeruginosa. Nature of the data set: Antimicrobial activity against Pseudomonas aeruginosa NCIMB 8295 assessed as zone of inhibition at 100 ug/ml by agar well diffusion method. In kind it is functional. In short, it runs like this:
as §1

For data set [13], the system named is Bacillus subtilis. Nature of the data set: Antimicrobial activity against Bacillus subtilis NCIB 3610 assessed as zone of inhibition at 100 ug/ml by agar well diffusion method. In kind it is functional. To be noted: for Activity: subsp. subtilis str. NCIB 3610; for zone of inhibition at 100 µg/mL: subsp. subtilis str. NCIB 3610, read-out: IZ. In short, it runs like this:
as §1

Data set [14] is described as follows: Antioxidant activity assessed as DPPH radical scavenging activity at 10 ug/ml after 3 hrs by spectrophotometry. In kind it is physicochemical. Background: The DPPH test is a chemical assay of radical scavenging.

The MIC is the lowest concentration found to suppress growth. Usually IC50 stands for the concentration that inhibits the measured activity by half. In the case of `CCOC(=O)C1C(=O)C=C(c2ccc(OC)cc2)CC1c1cccc([N+](=O)[O-])c1` (stereo not given), the outcome in the data set on Candida albicans [1], with Staphylococcus aureus [10], in the data set with Escherichia coli [11], with Pseudomonas aeruginosa [12] and in the data set on Bacillus subtilis [13] was inactive. Besides, the MIC entry in the data set with Staphylococcus aureus [2], in the data set with Escherichia coli [3], with Pseudomonas aeruginosa [4], with Bacillus subtilis [5] and in the data set with Candida albicans [6] was “inactive” in each case. Also, the figures for the IC50 in data set [7], in data set [8] and in [9] were 196.5 µg/mL (≈ 497 µM), 98.53 µg/mL (≈ 249 µM) and 1028 µg/mL (≈ 2600 µM), respectively.
Regarding `CCOC(=O)C1C(=O)C=C(c2ccc(Br)cc2)CC1c1cccc([N+](=O)[O-])c1` (stereo not given), the result in the data set on Candida albicans [1], in the data set with Staphylococcus aureus [10], with Escherichia coli [11], in the data set with Pseudomonas aeruginosa [12] and in the data set with Bacillus subtilis [13] was inactive. The MIC entry in the data set on Staphylococcus aureus [2], with Escherichia coli [3], with Pseudomonas aeruginosa [4], in the data set on Bacillus subtilis [5] and with Candida albicans [6] was “inactive” in each case. Moreover, the figures for the 50% inhibitory concentration (IC50) in data set [7], in data set [8] and in data set [9] were 409.1 µg/mL (≈ 921 µM), 409.1 µg/mL (≈ 921 µM) and 1148.57 µg/mL (≈ 2590 µM), respectively.
Take `O=C1NN=C2C=C(c3ccc(O)cc3)CC(c3cccc([N+](=O)[O-])c3)C12` (stereo not given): the zone of inhibition at 100 µg/mL in the data set on Candida albicans [1] and with Staphylococcus aureus [10] was 11 mm throughout. The MIC against Staphylococcus aureus [2] and against Candida albicans [6] was 2.5 µg/mL (≈ 7.16 µM) in each case. Further, the MIC entry with Escherichia coli [3], in the data set with Pseudomonas aeruginosa [4] and in the data set on Bacillus subtilis [5] was “inactive” each time. The IC50 in data set [7] came to 55.88 µg/mL (≈ 160 µM); in data set [8] it was 30.23 µg/mL (≈ 86.5 µM); in data set [9] it was 80.91 µg/mL (≈ 232 µM). Further, in data set [14], the “inhibition (INH)” value is > 40%. Besides, the result in the data set with Escherichia coli [11], with Pseudomonas aeruginosa [12] and in the data set with Bacillus subtilis [13] was inactive.
Consider `O=C1NN=C2C=C(c3ccccc3)CC(c3cccc([N+](=O)[O-])c3)C12` (stereo not given), for which the outcome in the data set on Candida albicans [1], in the data set with Escherichia coli [11] and in the data set on Pseudomonas aeruginosa [12] was inactive. Besides, the MIC against Staphylococcus aureus [2] and in the data set on Bacillus subtilis [5] was 2.5 µg/mL (≈ 7.5 µM) in each case. For the same molecule, the MIC entry in the data set with Escherichia coli [3], in the data set with Pseudomonas aeruginosa [4] and in the data set on Candida albicans [6] was “inactive” throughout. Moreover, the results for the IC50 in data set [7], in data set [8] and in [9] were 98.53 µg/mL (≈ 296 µM), 59.5 µg/mL (≈ 178 µM) and 93.04 µg/mL (≈ 279 µM), respectively. For the same molecule, the zone of inhibition at 100 µg/mL came out at 12 mm in the data set on Staphylococcus aureus [10] and 13 mm in the data set with Bacillus subtilis [13].
Take `O=C1ON=C2C=C(c3ccc(Br)cc3)CC(c3cccc([N+](=O)[O-])c3)C12` (stereo not given): the zone of inhibition at 100 µg/mL in the data set with Candida albicans [1] is 9 mm. In addition, the MIC result in the data set with Staphylococcus aureus [2], with Escherichia coli [3], in the data set with Pseudomonas aeruginosa [4] and with Bacillus subtilis [5] was “inactive” in each case. The molecule also had an MIC against Candida albicans [6] of 2.5 µg/mL (≈ 6.05 µM). Further, the results for the IC50 in data set [7], in [8] and in data set [9] were 305.01 µg/mL (≈ 738 µM), 218.75 µg/mL (≈ 529 µM) and 816.48 µg/mL (≈ 1980 µM), respectively. Also, the outcome with Staphylococcus aureus [10], in the data set with Escherichia coli [11], in the data set with Pseudomonas aeruginosa [12] and in the data set with Bacillus subtilis [13] was inactive.
As for `COc1ccc(C2=CC3=NOC(=O)C3C(c3cccc([N+](=O)[O-])c3)C2)c(OC)c1` (stereo not given), the outcome in the data set with Candida albicans [1], in the data set with Staphylococcus aureus [10], in the data set on Escherichia coli [11], in the data set on Pseudomonas aeruginosa [12] and with Bacillus subtilis [13] was inactive. In addition, the MIC entry with Staphylococcus aureus [2], in the data set with Escherichia coli [3], with Pseudomonas aeruginosa [4], in the data set on Bacillus subtilis [5] and in the data set with Candida albicans [6] was “inactive” each time. Also, the IC50 in [7] was determined as 275 µg/mL (≈ 697 µM); in [8], 140.02 µg/mL (≈ 355 µM); in data set [9], 746.04 µg/mL (≈ 1890 µM).
For `CCOC(=O)C1C(=O)C=C(c2cccs2)CC1c1cccc([N+](=O)[O-])c1` (stereo not given), the results for the zone of inhibition at 100 µg/mL in the data set with Candida albicans [1] and in the data set with Bacillus subtilis [13] were 8 mm and 12 mm, respectively. Also, the MIC entry in the data set with Staphylococcus aureus [2], in the data set with Escherichia coli [3] and with Pseudomonas aeruginosa [4] was “inactive” each time. Besides, the MIC against Bacillus subtilis [5] and in the data set on Candida albicans [6] was 2.5 µg/mL (≈ 6.73 µM) each time. For the same molecule, the values for the IC50 in [7], in data set [8] and in [9] were 208.95 µg/mL (≈ 563 µM), 133.66 µg/mL (≈ 360 µM) and 1030.56 µg/mL (≈ 2770 µM), respectively. For the same molecule, the result in the data set with Staphylococcus aureus [10], with Escherichia coli [11] and with Pseudomonas aeruginosa [12] was inactive.
With `O=C1ON=C2C=C(c3ccc(O)cc3)CC(c3cccc([N+](=O)[O-])c3)C12` (stereo not given), the zone of inhibition at 100 µg/mL in the data set with Candida albicans [1], with Staphylococcus aureus [10] and in the data set on Escherichia coli [11] (read-out: IZ) was 10 mm throughout. Further, the MIC against Staphylococcus aureus [2], with Escherichia coli [3] and with Candida albicans [6] was 2.5 µg/mL (≈ 7.14 µM) in each case. Moreover, the MIC entry with Pseudomonas aeruginosa [4] and in the data set on Bacillus subtilis [5] was “inactive” in each case. For the same molecule, the values for the IC50 in data set [7], in data set [8] and in data set [9] were 202.15 µg/mL (≈ 577 µM), 118.69 µg/mL (≈ 339 µM) and 360.98 µg/mL (≈ 1030 µM), respectively. The result in the data set with Pseudomonas aeruginosa [12] and in the data set on Bacillus subtilis [13] was inactive.
